Results as given in ChEMBL document CHEMBL5058577, “EUbOPEN Chemogenomics Library 2 (Multiplex)” (2022).

Tested on: U2OS
Assay: Multiplex assay against U2OS
Assay type: toxicity, cell-based
Settings: human
Summary of the method: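 With compound added, live cells were imaged on a CQ1 microscope at 37°C and 5% CO2; staining with Hoechst33342, BioTracker Green Microtubule Cytoskeleton Dye, MitoTracker Red and Annexin V Alexa Fluor 680 had been done at seeding. The CellPathfinder machine-learning gating scheme split cells into Hoechst high-intensity objects or normal cells, normal cells into healthy, pyknosed or fragmented nuclei, and pyknosed cells into mitotic or apoptotic. The tubulin, mitochondrial-mass and membrane-permeability phenotypes are per cents of healthy-nucleus cells.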

[1] = 12 h, 1 µM, compound concentration 1 uM, replicate 1
[2] = 12 h, 1 µM, compound concentration 1 uM, replicate 2
[3] = 12 h, 10 µM, compound concentration 10 uM, replicate 1
[4] = 12 h, 10 µM, compound concentration 10 uM, replicate 2
[5] = 24 h, 1 µM, compound concentration 1 uM, replicate 1
[6] = 24 h, 1 µM, compound concentration 1 uM, replicate 2
[7] = 24 h, 10 µM, compound concentration 10 uM, replicate 1
[8] = 24 h, 10 µM, compound concentration 10 uM, replicate 2
[9] = 48 h, 1 µM, compound concentration 1 uM, replicate 1
[10] = 48 h, 1 µM, compound concentration 1 uM, replicate 2
[11] = 48 h, 10 µM, compound concentration 10 uM, replicate 1
[12] = 48 h, 10 µM, compound concentration 10 uM, replicate 2

CN(C)c1ccnc2sc3c(=O)n(N4CCCCCC4)cnc3c12
Population Apoptotic (%) [1]: 81% | Population Fragmented Nuclei (%) [1]: 19% | Population Healthy Nuclei (%) [1]: 72% | Population Hoechst High Intensity Objects (%) [1]: 1% | Population Membrane Permeable-Phenotype (%) [1]: 4% | Population Mitochondria Different-Phenotype (%) [1]: 2% | Population Mitotic Cells (%) [1]: 18% | Population Normal (%) [1]: 98% | Population Pyknosed Nuclei (%) [1]: 7% | Population Tubulin-Different-Phenotype (%) [1]: 2% | Total Cell Count [1]: 284 | Population Apoptotic (%) [2]: 87% | Population Fragmented Nuclei (%) [2]: 16% | Population Healthy Nuclei (%) [2]: 77% | Population Membrane Permeable-Phenotype (%) [2]: 6% | Population Mitotic Cells (%) [2]: 12% | Population Pyknosed Nuclei (%) [2]: 6% | Total Cell Count [2]: 132 | Population Apoptotic (%) [3]: 41% | Population Fragmented Nuclei (%) [3]: 30% | Population Healthy Nuclei (%) [3]: 56% | Population Hoechst High Intensity Objects (%) [3]: 4% | Population Membrane Permeable-Phenotype (%) [3]: 30% | Population Mitochondria Different-Phenotype (%) [3]: 14% | Population Mitotic Cells (%) [3]: 58% | Population Normal (%) [3]: 95% | Population Pyknosed Nuclei (%) [3]: 12% | Population Tubulin-Different-Phenotype (%) [3]: 20% | Total Cell Count [3]: 249 | Population Apoptotic (%) [4]: 88% | Population Fragmented Nuclei (%) [4]: 18% | Population Healthy Nuclei (%) [4]: 71% | Population Hoechst High Intensity Objects (%) [4]: 5% | Population Membrane Permeable-Phenotype (%) [4]: 23% | Population Mitochondria Different-Phenotype (%) [4]: 27% | Population Mitotic Cells (%) [4]: 11% | Population Normal (%) [4]: 94% | Population Pyknosed Nuclei (%) [4]: 9% | Population Tubulin-Different-Phenotype (%) [4]: 22% | Total Cell Count [4]: 101 | Population Apoptotic (%) [5]: 87% | Population Fragmented Nuclei (%) [5]: 16% | Population Healthy Nuclei (%) [5]: 72% | Population Hoechst High Intensity Objects (%) [5]: 2% | Population Membrane Permeable-Phenotype (%) [5]: 3% | Population Mitochondria Different-Phenotype (%) [5]: 3% | Population Mitotic Cells (%) [5]: 12% | Population Normal (%) [5]: 97% | Population Pyknosed Nuclei (%) [5]: 10% | Population Tubulin-Different-Phenotype (%) [5]: 1% | Total Cell Count [5]: 326 | Population Apoptotic (%) [6]: 72% | Population Fragmented Nuclei (%) [6]: 15% | Population Healthy Nuclei (%) [6]: 76% | Population Membrane Permeable-Phenotype (%) [6]: 6% | Population Mitotic Cells (%) [6]: 27% | Population Pyknosed Nuclei (%) [6]: 7% | Population Tubulin-Different-Phenotype (%) [6]: 4% | Total Cell Count [6]: 150 | Population Apoptotic (%) [7]: 68% | Population Fragmented Nuclei (%) [7]: 28% | Population Healthy Nuclei (%) [7]: 56% | Population Hoechst High Intensity Objects (%) [7]: 4% | Population Membrane Permeable-Phenotype (%) [7]: 22% | Population Mitochondria Different-Phenotype (%) [7]: 15% | Population Mitotic Cells (%) [7]: 31% | Population Normal (%) [7]: 95% | Population Pyknosed Nuclei (%) [7]: 15% | Population Tubulin-Different-Phenotype (%) [7]: 14% | Total Cell Count [7]: 260 | Population Apoptotic (%) [8]: 100% | Population Fragmented Nuclei (%) [8]: 11% | Population Healthy Nuclei (%) [8]: 75% | Population Hoechst High Intensity Objects (%) [8]: 3% | Population Membrane Permeable-Phenotype (%) [8]: 23% | Population Mitochondria Different-Phenotype (%) [8]: 25% | Population Mitotic Cells (%) [8]: 0% | Population Normal (%) [8]: 96% | Population Pyknosed Nuclei (%) [8]: 13% | Population Tubulin-Different-Phenotype (%) [8]: 24% | Total Cell Count [8]: 108 | Population Apoptotic (%) [9]: 90% | Population Fragmented Nuclei (%) [9]: 17% | Population Healthy Nuclei (%) [9]: 74% | Population Hoechst High Intensity Objects (%) [9]: 2% | Population Membrane Permeable-Phenotype (%) [9]: 4% | Population Mitochondria Different-Phenotype (%) [9]: 1% | Population Mitotic Cells (%) [9]: 9% | Population Normal (%) [9]: 97% | Population Pyknosed Nuclei (%) [9]: 8% | Population Tubulin-Different-Phenotype (%) [9]: 2% | Total Cell Count [9]: 486 | Population Apoptotic (%) [10]: 92% | Population Fragmented Nuclei (%) [10]: 15% | Population Healthy Nuclei (%) [10]: 72% | Population Membrane Permeable-Phenotype (%) [10]: 5% | Population Mitochondria Different-Phenotype (%) [10]: 5% | Population Mitotic Cells (%) [10]: 7% | Population Pyknosed Nuclei (%) [10]: 11% | Total Cell Count [10]: 239 | Population Apoptotic (%) [11]: 68% | Population Fragmented Nuclei (%) [11]: 28% | Population Healthy Nuclei (%) [11]: 57% | Population Hoechst High Intensity Objects (%) [11]: 4% | Population Membrane Permeable-Phenotype (%) [11]: 15% | Population Mitochondria Different-Phenotype (%) [11]: 11% | Population Mitotic Cells (%) [11]: 31% | Population Normal (%) [11]: 95% | Population Pyknosed Nuclei (%) [11]: 14% | Population Tubulin-Different-Phenotype (%) [11]: 7% | Total Cell Count [11]: 325 | Population Apoptotic (%) [12]: 72% | Population Fragmented Nuclei (%) [12]: 15% | Population Healthy Nuclei (%) [12]: 61% | Population Hoechst High Intensity Objects (%) [12]: 9% | Population Membrane Permeable-Phenotype (%) [12]: 21% | Population Mitochondria Different-Phenotype (%) [12]: 19% | Population Mitotic Cells (%) [12]: 27% | Population Normal (%) [12]: 90% | Population Pyknosed Nuclei (%) [12]: 22% | Population Tubulin-Different-Phenotype (%) [12]: 23% | Total Cell Count [12]: 140
